# ARNT-TACC3 inh: disruptors of ARNT/TACC3 protein interaction, primary screen, biochemical, AlphaScreen, single concentration; AlphaScreen His-ARNT PAS-B/GST-TACC3 binding, luminescence; TACC3 fragment carries E629A point mutation; inhibition, % at 9.99 µM; 390,000 tested, 0.66% active; AID 623870, 2012;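 active means mean inhibition of replicates at least 50% and at least half of replicates each reaching 50%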;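 further: 0% = complete ARNT plus TACC3 wells and 100% = ARNT alone without TACC3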
# ERp5 inh: inhibitors of ERp5-driven insulin aggregation, primary screen, biochemical, turbidity, absorbance 650 nm, single point | inhibition, % at 9.99 µM | AID 651711, 2012 | 90 min | 350,000 tested, 0.05% active | Protein disulfide-isomerase A6 (Homo sapiens), Q15084;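 active means mean replicate inhibition above about 25%, with every replicate also reaching it, limit read from the data, passing the limit was not always enough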
# PDI turbidity: inhibitors of human PDI, primary screen, biochemical, turbidity, single point, plate reader; AID 588391, 2011; 350,000 tested, 0.052% active; Protein disulfide-isomerase (Homo sapiens), P07237; inhibition, % at 10 µM; PDI insulin aggregation turbidity, A650, 90 min;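 active means mean inhibition across replicates of 30% or more, whatever share of single replicates reach that level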
# Target sequence (P07237 whole entry, looked up): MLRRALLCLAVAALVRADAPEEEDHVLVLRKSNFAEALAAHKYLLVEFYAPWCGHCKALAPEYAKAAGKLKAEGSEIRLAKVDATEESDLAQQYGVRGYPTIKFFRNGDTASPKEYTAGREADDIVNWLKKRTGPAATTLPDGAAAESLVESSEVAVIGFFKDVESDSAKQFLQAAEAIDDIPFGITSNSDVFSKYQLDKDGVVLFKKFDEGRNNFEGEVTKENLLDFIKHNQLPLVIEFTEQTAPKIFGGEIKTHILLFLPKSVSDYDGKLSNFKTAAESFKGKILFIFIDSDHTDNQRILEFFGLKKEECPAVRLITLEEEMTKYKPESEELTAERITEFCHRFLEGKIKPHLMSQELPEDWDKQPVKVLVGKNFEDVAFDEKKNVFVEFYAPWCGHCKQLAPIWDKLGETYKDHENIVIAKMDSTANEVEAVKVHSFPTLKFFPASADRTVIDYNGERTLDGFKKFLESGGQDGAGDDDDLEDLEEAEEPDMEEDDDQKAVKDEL
# MLL AF4-AF9 inh: inhibitors of AF4 peptide binding to AF9, primary screen, biochemical, AlphaScreen, biotin-AF4 peptide, FLAG-AF9, single point. 350,000 tested, 0.47% active. inhibition, % at 10 µM;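 active means every replicate reaching a set inhibition limit, whatever the replicate mean, cut at about 25% in these data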;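 further: 0% = plate neutral control median and 100% = total signal loss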
# FGF22 binding: binders of human FGF22 protein, primary screen, FGF22 synaptogenesis inhibitor project, biophysical, thermal shift, single point | recombinant FGF22 thermal shift, SYPRO orange fluorescence; percent of sucrose octasulfate shift, DMSO zero | activity (Tm shift, normalised), % at 9.99 µM | 340,000 tested, 1.5% active | AID 651658, 2012;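 active means mean Tm shift, scaled 0 neutral to 100 positive control, at about 1.3% or above, every replicate too, limit read from the data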
# Target sequence (Q9HCT0 whole entry, looked up): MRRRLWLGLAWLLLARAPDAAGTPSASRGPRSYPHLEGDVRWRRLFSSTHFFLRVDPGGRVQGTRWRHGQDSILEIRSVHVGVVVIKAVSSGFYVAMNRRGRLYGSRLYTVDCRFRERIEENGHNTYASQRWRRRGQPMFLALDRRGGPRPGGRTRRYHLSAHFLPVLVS
# FN deposition inh: inhibitors of fibronectin matrix deposition, primary screen, AH1F cells, Alexa488-fibronectin fluorescence, plate reader; inhibition, % at 12.6 µM; 350,000 tested, 0.086% active; AID 743247, 2014; AH1F fibroblasts, overnight;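 active means mean inhibition across replicates of 30% or more, regardless of how many single replicates reach that level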;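 further: positive control wells lacked labelled fibronectin entirely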
#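 Material: AH1F fibroblasts assembling fluorescent fibronectin matrix; amount: 10000 AH1F cells/well; medium: DMEM, 2% serum; reagent: Alexa488-fibronectin, 24 nM final in well; dosing: single compound dose, delivered by pin transfer; incubation: 1 h adhesion, overnight exposure; detection: fluorescence after three HBSS washes, excitation 485 nm, emission 525 nm; measure: fibronectin deposition inhibition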
# AlphaScreen ctr: AlphaScreen signal interference compounds, dose response, artefact control for ARNT-TACC3 interaction inhibitor project, biochemical, luminescence, cherry-pick | 1,200 tested, 50% active | His-ARNT PASB-GST AlphaScreen artifact counter-screen | shares compounds with ARNT-TACC3 inh | AC50, µM (titrated, usually from 68 µM), for the others: top-dose activity change, negative = signal decrease;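 active means every separate test run was called active for a drop in luminescence, with AC50 within twice the top valid dose, actives reach about 71 µM in these data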
# Numbers without * were called inactive; . = no result given; + = active, no number; [ ] = another dose, or the depositor's remark. Only some compounds are listed: those with a hit (about 2.1% of all), similar ones and a draw of the others.
SMILES,ARNT-TACC3 inh,ERp5 inh,PDI turbidity,MLL AF4-AF9 inh,FGF22 binding,FN deposition inh,AlphaScreen ctr
C[C@@H]1CN([C@H](C)CO)C(=O)c2cc(NC(=O)Cc3ccccc3)ccc2O[C@@H](C)CCCCO[C@@H]1CN(C)S(=O)(=O)c1ccccc1,-6,4,.,-2,0,-3,.
CC(C)(C)c1ccc(OCCNC(=O)c2ncn[nH]2)cc1,77*,.,-6,.,.,4,-16%
Cc1noc(C)c1NC(=O)N(C)C[C@H]1Oc2ccc(NC(=O)Nc3cccc4ccccc34)cc2CC(=O)N([C@H](C)CO)C[C@H]1C,.,-1,.,-1,0,1,.
c1ccc(-c2nnc(-c3ccccn3)nn2)nc1,74*,2,5,.,0,-10,-33%
O=C(N[C@@H]1CC[C@H](CCn2cc(-c3ccccn3)nn2)O[C@@H]1CO)c1cccnc1,89*,-2,.,1,0,.,34µM*
Cc1[nH]n(-c2ccccc2)c(=O)c1/C=N/NC(=O)c1cccc(F)c1,58*,3,-13,8,0,6,43µM*
Cc1ccc([N+](=O)[O-])cc1NC(=O)C[n+]1ccccc1,-2,-6,-3,-1,0,0,.
O=C(Nc1nc(-c2ccccc2)cs1)c1cc(-c2ccccc2)on1,.,.,.,.,.,.,-2%[38 µM]
COc1ccc2c3c(n(C)c2c1)[C@H](CO)N(Cc1ccc2c(c1)OCO2)CC31CCN(C(=O)c2ccc3c(c2)OCO3)CC1,.,.,.,-3,0,.,.
CCCNC(=O)Nc1ccc2c(c1)OC[C@H](C)N(C(=O)c1ccccc1F)C[C@@H](C)[C@@H](OC)CN(C)C2=O,53*,0,.,-17,0,-13,-2%[42 µM]
CCN1C(=O)/C(=C2\SC(=S)N(c3c(C)n(C)n(-c4ccccc4)c3=O)C2=O)c2ccccc21,15,.,-5,.,.,-9,.
O=C(OCc1ccccc1)N1CCC2CC1c1cc(-c3ccc(F)cc3)ccc12 (stereo not given),-1,4,15,0,0,-2,.
COc1cc(OC)c(NC(=O)CC2SC(N)=NC2=O)cc1Cl (stereo not given),.,-5,0,-1,0,-2,.
CCOc1cc(CNCCCN2CCOCC2)ccc1OCC(=O)NC(C)(C)C,.,-2,12,-1,42,-2,.
CN(C)C(=O)C[C@@H]1C[C@H]2c3cc(NC(=O)NC4CCCC4)ccc3O[C@H]2[C@H](CO)O1,-6,-2,.,-1,0,9,.
O=C(N[C@H]1CC[C@@H](CCn2cc(-c3ccccn3)nn2)O[C@H]1CO)c1cccnc1,69*,-1,.,-4,0,.,26µM*
O=C(N[C@@H]1CC[C@H](CCn2cc(-c3ccccn3)nn2)O[C@@H]1CO)c1ccncc1,66*,-2,.,-1,0,4,33µM*
CN(C)C(=O)[C@@H]1[C@@H](CO)[C@@H]2Cn3c(ccc(C4=CCCC4)c3=O)[C@H]1N2CC1CCOCC1,-5,0,.,-16,0,.,.
C[C@@H]1CN([C@@H](C)CO)C(=O)Cc2cc(NS(=O)(=O)c3ccc(F)cc3)ccc2O[C@H]1CN(C)CC1CCCCC1,3,3,.,0,0,.,.
COc1cc2c(cc1OC)-c1cc(Nc3cccc(C)c3)nc(=O)n1CC2,53*,-10,0,1,0,15,0%
Cc1cc(C)n(S(=O)(=O)c2ccc(Cl)cc2)n1,+,8,-7,0,0,-5,2%
Nc1nc(-c2ccccn2)nc(N)c1Cc1ccccc1F,67*,0,-2,6,0,4,22µM*
COc1ccc(Nc2nc(N)nc(CN3CCOCC3)n2)cc1,40*,.,3,.,.,.,0%
O=C(CN1CCCCCCC1)N/N=C/c1ccc(F)c(F)c1,55*,-1,-2,-2,0,3,-5%
CN1C(=O)c2cc(NC(=O)Cc3ccccc3)ccc2OC[C@H]2O[C@@H](CC(=O)NCc3ccc(Cl)cc3)CC[C@H]21,0,.,.,.,0,-4,.
SMILES,ARNT-TACC3 inh,ERp5 inh,PDI turbidity,MLL AF4-AF9 inh,FGF22 binding,FN deposition inh,AlphaScreen ctr
C/C(=N/NC(=O)c1ccncc1)c1cc2ccc(O)cc2oc1=O,57*,1,-11,2,42,-9,-8%
Cc1ccc(CN2CCNC(=O)C2CC(=O)N(C)CCc2ccccc2)cc1 (stereo not given),-19,1,2,-2,0,-10,.
CC1=CC(C)(C)N(C(=O)C(C)N2C(=O)c3ccccc3C2=O)c2ccc(C)cc21 (stereo not given),+,.,-5,.,.,.,-22%
Cc1cccc(-c2ccc([C@@H]3[C@@H](CO)N4C(=O)CN(C(=O)Cc5ccccn5)C[C@@H]34)cc2)c1,.,-1,.,0,.,.,.
Nc1nc(CN2CCN(Cc3ccccc3)CC2)nc(Nc2ccc3c(c2)OCCO3)n1,60*,.,2,.,.,-5,-24%
Nc1ccc2c(c1)C(=O)c1ccc(Cl)cc1-2,3,2,4,10,1,5,.
CC(C)(C)OC(=O)N1CCN(Cc2ccc(O)c3ncccc23)CC1,.,.,.,.,.,.,1.1µM*
COc1cc(/C=N/NC(=O)C2=NNC(=O)C2C)ccc1O (stereo not given),2,-6,6,-1,0,4,.
O=C(O)[C@H]1[C@H](CO)[C@H]2Cn3c(ccc(-c4cncnc4)c3=O)[C@H]2N1C(=O)C1CCCC1,.,-3,.,-4,.,.,.
Nc1ncnc(Oc2cccc3cccnc23)c1[N+](=O)[O-],51*,-4,-3,-2,0,7,-29%
Brc1ccc(-c2nn3c(-c4ccco4)nnc3s2)o1,-21,.,9,.,.,11,.
COc1ccccc1-c1nnc(NC(=O)Cc2ccccc2)o1,54*,0,10,0,0,12,-23%
O=S(=O)(N[C@@H]1CC[C@H](CCn2cc(-c3ccccn3)nn2)O[C@H]1CO)c1cccc(F)c1,84*,-7,.,0,0,-3,44µM*
Cc1cc(=O)[nH]c(-n2[nH]c3c(c2=O)CCCC3)n1,58*,.,2,.,.,.,-17%
CN1CCC(N2CCN(C3CN(CCc4ccccc4)S(=O)(=O)C3)CC2)CC1 (stereo not given),.,2,.,0,0,-6,.
CCOC(=O)N1CCN(Cc2ccc(O)c3ncccc23)CC1,.,-2,.,19,0,.,.

# High-throughput results (PubChem BioAssay)
